{"source": "paper PMC3747510", "about": "(Scientific Reports, 2013)", "key": {"Human cytosolic LeuRS": {"target": "Human cytosolic LeuRS (Homo sapiens, UniProt Q9P2J5)", "sequence (Q9P2J5 whole entry)": "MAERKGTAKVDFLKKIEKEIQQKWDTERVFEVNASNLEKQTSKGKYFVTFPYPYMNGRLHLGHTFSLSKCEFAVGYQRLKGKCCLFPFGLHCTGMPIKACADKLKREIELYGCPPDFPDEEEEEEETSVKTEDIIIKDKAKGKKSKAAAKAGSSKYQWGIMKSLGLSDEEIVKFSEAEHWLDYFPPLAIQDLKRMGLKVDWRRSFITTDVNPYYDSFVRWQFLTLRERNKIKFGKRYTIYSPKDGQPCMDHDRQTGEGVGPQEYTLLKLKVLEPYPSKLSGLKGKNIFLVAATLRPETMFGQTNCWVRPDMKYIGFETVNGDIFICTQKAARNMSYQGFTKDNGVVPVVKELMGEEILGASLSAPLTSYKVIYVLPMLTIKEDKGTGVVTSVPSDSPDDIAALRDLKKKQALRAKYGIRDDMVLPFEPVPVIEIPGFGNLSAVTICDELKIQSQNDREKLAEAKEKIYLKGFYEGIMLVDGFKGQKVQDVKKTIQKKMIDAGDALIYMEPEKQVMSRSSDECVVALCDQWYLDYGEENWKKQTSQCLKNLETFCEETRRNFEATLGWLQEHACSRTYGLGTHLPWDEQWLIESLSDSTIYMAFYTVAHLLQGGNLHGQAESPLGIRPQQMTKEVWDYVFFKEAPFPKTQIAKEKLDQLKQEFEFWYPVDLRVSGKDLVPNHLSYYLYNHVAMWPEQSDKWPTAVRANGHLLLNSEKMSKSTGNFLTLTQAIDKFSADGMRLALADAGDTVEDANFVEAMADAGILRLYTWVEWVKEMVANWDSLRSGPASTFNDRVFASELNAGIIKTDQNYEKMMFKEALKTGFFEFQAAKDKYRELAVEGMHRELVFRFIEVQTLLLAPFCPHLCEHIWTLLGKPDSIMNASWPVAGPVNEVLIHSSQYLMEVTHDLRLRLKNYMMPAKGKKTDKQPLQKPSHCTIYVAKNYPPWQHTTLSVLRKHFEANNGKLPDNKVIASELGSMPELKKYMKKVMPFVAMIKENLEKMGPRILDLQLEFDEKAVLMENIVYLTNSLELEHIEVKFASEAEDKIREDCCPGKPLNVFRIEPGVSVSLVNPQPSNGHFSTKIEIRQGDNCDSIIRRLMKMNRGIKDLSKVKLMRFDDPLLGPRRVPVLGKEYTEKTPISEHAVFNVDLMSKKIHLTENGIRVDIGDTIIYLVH", "assay": "Aminoacylation inhibition", "format": "biochemical", "how_it_was_run": "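Human cytosolic or mitochondrial LeuRS, expressed in E. coli. Aminoacylation run at 30°C. At least six test-compound concentrations were tested, with enzyme amount set to form 10 pmol Leu-tRNALeu in 5 min. IC50 was taken from a fitted dose-response curve, as the mean of at least two independent experiments.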"}, "SpLeuRS [1]": {"target": "T1, SpLeuRS (Streptococcus pneumoniae serotype 4, UniProt Q97SS0)", "T1 sequence (Q97SS0 1-833)": "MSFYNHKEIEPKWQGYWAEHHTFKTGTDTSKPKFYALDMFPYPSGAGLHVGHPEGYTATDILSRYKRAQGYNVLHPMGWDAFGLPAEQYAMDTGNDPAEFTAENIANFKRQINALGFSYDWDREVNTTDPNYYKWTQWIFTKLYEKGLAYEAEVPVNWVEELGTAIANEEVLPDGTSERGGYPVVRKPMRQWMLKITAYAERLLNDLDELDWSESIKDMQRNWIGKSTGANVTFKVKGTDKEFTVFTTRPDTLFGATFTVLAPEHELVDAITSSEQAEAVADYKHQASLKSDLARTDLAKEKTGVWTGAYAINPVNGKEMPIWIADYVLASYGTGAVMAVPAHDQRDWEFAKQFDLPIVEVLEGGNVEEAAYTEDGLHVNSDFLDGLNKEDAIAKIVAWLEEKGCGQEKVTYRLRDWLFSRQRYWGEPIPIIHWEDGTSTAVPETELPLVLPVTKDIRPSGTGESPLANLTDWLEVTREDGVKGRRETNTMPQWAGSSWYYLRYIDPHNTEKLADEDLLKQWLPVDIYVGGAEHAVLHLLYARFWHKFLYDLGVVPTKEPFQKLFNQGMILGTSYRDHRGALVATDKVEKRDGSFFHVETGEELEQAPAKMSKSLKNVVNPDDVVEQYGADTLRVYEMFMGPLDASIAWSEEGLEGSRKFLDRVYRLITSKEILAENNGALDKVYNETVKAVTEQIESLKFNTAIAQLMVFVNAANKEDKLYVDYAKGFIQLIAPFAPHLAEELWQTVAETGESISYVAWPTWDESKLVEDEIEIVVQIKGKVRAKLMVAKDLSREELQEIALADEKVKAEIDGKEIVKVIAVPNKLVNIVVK", "assay": "Post-transfer editing", "format": "biochemical", "details": "5 or 50 μM ZCL039, 1 μM [3H]Met-SptRNALeu", "how_it_was_run": "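Enzyme and test compound were preincubated 20 min. Substrate was mischarged with the EcLeuRS-D345A editing mutant (30 min, 37°C), then acid-phenol extracted. Controls: DMSO, and no-enzyme spontaneous hydrolysis. Means of three experiments.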"}, "S. pneumoniae": {"system": "S. pneumoniae", "assay": "Broth microdilution MIC, S. pneumoniae", "format": "cell-based", "details": "Streptococcus pneumoniae, 24 h, read-out: MIC, Bacteria, S. pneumoniae", "how_it_was_run": "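S. pneumoniae clinical isolate, from paediatric community-acquired pneumonia. CLSI M7-A7 broth microdilution in Mueller Hinton broth with 2.5% lysed sheep blood, inoculum about 2 × 10^8 CFU/mL. Serial test-compound dilutions, 37°C for 24 h. MIC was the lowest concentration suppressing visible growth.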"}, "HEK 293": {"system": "HEK 293", "assay": "Cell proliferation assay", "format": "cell-based", "details": "Homo sapiens, HEK293, read-out: IC50, Human cell lines, HEK 293", "how_it_was_run": "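Cells in DMEM/10% FBS, 37°C, 5% CO2. Seeded from 1 × 10^5 cells/mL and allowed to adhere overnight. Test compound added at 2.5–100 μg/mL (0.5% DMSO final), five wells per concentration. Incubated 0, 24, 48 or 72 h, then 4 h with MTS/PMS (20:1), and A492 read. DMSO and medium-only controls. IC50 by nonlinear regression against log concentration.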"}, "SpLeuRS [2]": {"target": "T1, SpLeuRS", "assay": "Inhibitory kinetics of SpLeuRS aminoacylation", "format": "biochemical", "details": "for Ki: 2 nM SpLeuRS", "how_it_was_run": "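Test compound at 0, 2 or 8 μM. Substrate-velocity data were linearized by reciprocal fitting into Lineweaver-Burk plots to derive kinetic constants and inhibition mode.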"}, "[3]": {"target": "T2, S. pneumoniae LeuRS (SpLeuRS) (Streptococcus pneumoniae serotype 4, UniProt Q97SS0)", "T2 sequence (Q97SS0 1-833)": "T1 sequence (Q97SS0 1-833)", "assay": "Aminoacylation inhibition", "format": "biochemical", "how_it_was_run": "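Aminoacylation at 37°C with [3H]leucine, started with 4 mM ATP, in Tris-HCl pH 7.5 buffer. Each LeuRS was used at equal activity, i.e. forming 10 pmol Leu-tRNALeu in 5 min. At least six test-compound concentrations were tested. IC50 was taken from a fitted dose-response curve, as the mean of at least two independent experiments.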"}}, "data": [{"smiles": "OB1OCc2ccc(C(O)c3ccccc3)cc21", "note": "(centres unmarked) [ZCL039, [6-(1-phenyl-1-hydroxylmethyl)]-1,3-dihydro-1-hydroxy-2,1-benzoxaborole]", "values": [{"measurement": "IC50", "setting": "Human cytosolic LeuRS", "value": "> 250", "unit": "µM"}, {"measurement": "Fold more sensitivity of SpLeuRS than human cytosolic LeuRS", "setting": "Human cytosolic LeuRS; aminoacylation", "value": "over 150 fold"}, {"measurement": "Fold less sensitive than SpLeuRS", "setting": "Human cytosolic LeuRS; human cytosolic and mitochondrial LeuRSs vs SpLeuRS", "value": "approximately 150 fold"}, {"measurement": "Effect on hydrolysis of mischarged Met-SptRNALeu (editing)", "setting": "SpLeuRS [1]", "value": "severely block"}, {"measurement": "MIC", "setting": "S. pneumoniae", "value": 5, "unit": "µg/mL"}, {"measurement": "IC50", "setting": "HEK 293", "value": "> 200", "unit": "µM"}, {"measurement": "kcat of SpLeuRS, substrate ATP", "setting": "SpLeuRS [2]; +2 μM ZCL039", "value": "6.35 ± 0.65", "unit": "s⁻¹"}, {"measurement": "kcat of SpLeuRS, substrate Leu", "setting": "SpLeuRS [2]; +2 μM ZCL039", "value": "6.44 ± 0.55", "unit": "s⁻¹"}, {"measurement": "kcat of SpLeuRS, substrate SptRNALeu", "setting": "SpLeuRS [2]; +2 μM ZCL039", "value": "6.62 ± 0.48", "unit": "s⁻¹"}, {"measurement": "kcat of SpLeuRS, substrate ATP", "setting": "SpLeuRS [2]; +8 μM ZCL039", "value": "2.80 ± 0.32", "unit": "s⁻¹"}, {"measurement": "kcat of SpLeuRS, substrate Leu", "setting": "SpLeuRS [2]; +8 μM ZCL039", "value": "2.61 ± 0.16", "unit": "s⁻¹"}, {"measurement": "kcat of SpLeuRS, substrate SptRNALeu", "setting": "SpLeuRS [2]; +8 μM ZCL039", "value": "2.89 ± 0.24", "unit": "s⁻¹"}, {"measurement": "Ki", "setting": "SpLeuRS [2]; substrate ATP", "value": "2630 ± 260", "unit": "nM"}, {"measurement": "Ki", "setting": "SpLeuRS [2]; substrate Leu", "value": "2650 ± 220", "unit": "nM"}, {"measurement": "Mode of inhibition with respect to ATP and Leu", "setting": "SpLeuRS [2]; Km unaffected, maximum rates decreased", "value": "noncompetitive"}, {"measurement": "Mode of inhibition with regard to tRNALeu", "setting": "SpLeuRS [2]; apparent Km and rate both reduced", "value": "uncompetitive"}, {"measurement": "IC50", "setting": "[3]", "value": "1720 ± 50", "unit": "nM"}]}]}
